Screening results as filed in PubChem.
Jurkat NFkB inh – inhibitors of the PMA/ionomycin-induced NF-kB reporter in Jurkat cells | inhibition, % at 4 µM | PMA/ionomycin-induced NF-kB luciferase reporter, luminescence | AID 435003 | 0.53% of 330,000 active; in the data active = inhibition above about 50%
IMP-1 inh – blocks Pseudomonas aeruginosa IMP-1 metallo-beta-lactamase; purified IMP-1, nitrocefin hydrolysis, epi-absorbance fluorescence; inhibition, % at 5.6 µM; 0.45% of 290,000 active;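 active = inhibition above the mean plus 3 SD of all compounds in the same screening run, cut at about 4.5% in these data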
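Test system: recombinant IMP-1 enzyme, purified / Medium: HEPES buffer pH 7.1 with ZnSO4 and Brij 35 / Doses: single dose, 5.6 µM / Times: 25 °C, 15 min preincubation, 25 min reaction / Detection: Epi-absorbance via hydrolysed-nitrocefin quenching of white-plate fluorescence, 480/530 nm, EDTA stop / Evaluation: percent inhibition from optical density relative to buffer-blank wells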
VIM-2 inh – blocks Pseudomonas aeruginosa VIM-2 metallo-beta-lactamase; purified VIM-2, nitrocefin hydrolysis, epi-absorbance fluorescence; inhibition, % at 5.6 µM; 0.89% of 290,000 active;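 active = inhibition above the mean of all tested compounds plus 3 SD, cutoff set per screening run, cut at about 7.5% in these data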;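 note: red hydrolysis product quenches plate fluorescence so inhibitors raise well fluorescence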
Mdm2-MdmX inh – disrupts the human Mdm2-MdmX interaction; AID 485346; SaOS-2 split-luciferase Mdm2/MdmX complementation, luminescence; 3% of 330,000 active; inhibition, % at 8 µM; O15151+Q00987;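 active = inhibition of at least 50% at 8 µM in the primary screen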
Target sequence (O15151 whole entry, looked up): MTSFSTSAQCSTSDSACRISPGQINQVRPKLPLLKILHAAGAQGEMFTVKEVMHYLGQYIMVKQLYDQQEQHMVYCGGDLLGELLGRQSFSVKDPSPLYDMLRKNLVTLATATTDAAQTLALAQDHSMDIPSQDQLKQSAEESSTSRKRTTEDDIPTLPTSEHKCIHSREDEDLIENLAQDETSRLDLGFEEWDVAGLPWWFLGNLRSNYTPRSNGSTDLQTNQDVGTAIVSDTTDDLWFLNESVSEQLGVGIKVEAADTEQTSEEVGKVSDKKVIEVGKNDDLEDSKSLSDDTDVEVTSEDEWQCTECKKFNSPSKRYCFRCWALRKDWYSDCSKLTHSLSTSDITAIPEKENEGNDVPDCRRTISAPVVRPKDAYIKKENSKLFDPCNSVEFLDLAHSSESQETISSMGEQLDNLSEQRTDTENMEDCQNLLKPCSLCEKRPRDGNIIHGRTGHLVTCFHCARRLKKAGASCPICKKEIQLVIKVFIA
Target sequence (Q00987 whole entry, looked up): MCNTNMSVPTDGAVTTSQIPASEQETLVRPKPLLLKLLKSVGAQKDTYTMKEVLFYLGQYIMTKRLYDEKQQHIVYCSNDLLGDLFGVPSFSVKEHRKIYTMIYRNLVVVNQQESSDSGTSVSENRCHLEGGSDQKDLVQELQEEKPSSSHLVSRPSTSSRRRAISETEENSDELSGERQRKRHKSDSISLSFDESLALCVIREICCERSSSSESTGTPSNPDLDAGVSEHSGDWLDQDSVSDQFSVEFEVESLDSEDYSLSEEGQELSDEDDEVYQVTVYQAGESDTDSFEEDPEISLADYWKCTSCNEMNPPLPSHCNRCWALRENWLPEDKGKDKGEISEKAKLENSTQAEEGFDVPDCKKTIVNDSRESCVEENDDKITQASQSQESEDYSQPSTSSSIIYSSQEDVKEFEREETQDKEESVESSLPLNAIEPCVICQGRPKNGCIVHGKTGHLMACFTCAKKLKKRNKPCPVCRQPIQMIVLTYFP
697 NFkB inh – lowers PMA/ionomycin-induced NF-kB signal in 697 B cells. 697 B-cell NF-kB luciferase reporter, 16 h. inhibition, % at 4 µM. 0.33% of 330,000 active; in the data active = inhibition above about 35%
aSyn UTR inh – MLPCN primary screen, SNCA 5' untranslated region. inhibition, % (tested at 7.5 µM). 0.82% of 300,000 active. alpha-synuclein 5'UTR reporter, inhibitor activity; in the data active = inhibition above about 60%;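 note: H4 neuroglioblastoma cells stably carrying SNCA 5'UTR luciferase fusion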
Mdm2 MdmX conf – human Mdm2/MdmX binding inhibition, confirmed; luminescent assay; 55% of 10,000 active; inhibition, % at 8 µM; shares compounds with Mdm2-MdmX inh; in the data active = inhibition above about 40%
Full FLuc ctr – counter-screen for Mdm2/MdmX inhibitors: full-length luciferase; shares compounds with Mdm2-MdmX inh; 77% of 6,200 active; inhibition, % at 8 µM; SaOS-2 full-length luciferase counterscreen, luminescence;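 active = mean inhibition at 8 µM reaching about 37%, which flags the compound as non-specific, limit read from the data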;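 note: p53-null SaOS-2 cells with luciferase driven by a doxycycline-inducible promoter; compound on cells about two nights before reading with doxycycline added after day one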
Hits are given with their value; n = inactive; u = inconclusive; x = not tested or not shown. Compounds with a hit are over-represented: about 4.7% of the library has one in this group of screens.

SMILES	Jurkat NFkB inh	IMP-1 inh	VIM-2 inh	Mdm2-MdmX inh	697 NFkB inh	aSyn UTR inh	Mdm2 MdmX conf	Full FLuc ctr
COC(=O)c1ccc(NC(=O)c2nc(S(=O)(=O)Cc3cccc(C)c3)ncc2Cl)cc1	n	n	n	76	n	u	91	52
O=C(Nc1nc(-c2ccccn2)cs1)c1ccc2c(c1)OCCO2	n	n	n	n	n	n	x	x
O=C(c1cnn2c(C(F)F)cc(-c3ccccc3)nc12)N1CCCCC1c1cccnc1 (configuration not stated)	n	n	n	n	n	n	x	x
O=C(CN1CCCc2ccccc21)N/N=C/c1ccc(F)cc1F	n	n	n	n	n	n	x	x
CCCC(C)NC(=O)COc1ccc(S(=O)(=O)N2CCCC2)cc1 (configuration not stated)	n	n	n	n	n	n	x	x
Cc1cc(C)cc(C(=O)O/N=C(\N)c2ccc(Br)cc2)c1	n	n	n	100.0	n	n	78.3	89.9
O=C1Oc2ccccc2C(=O)/C1=C\N1CCN(c2ccccc2)CC1	n	n	n	n	n	n	x	x
COc1cccc(-c2nnc(SC(C(=O)c3c[nH]c4ccccc34)c3ccccc3)n2C)c1 (configuration not stated)	n	n	n	56	n	n	n	x
c1nc(NCc2ccc3c(c2)OCO3)c2cc(-c3ccoc3)ccc2n1	n	x	x	81	n	x	75	51
N/C(=N\OC(=O)c1ccc(Cl)c([N+](=O)[O-])c1)c1ccccn1	n	n	n	67	n	n	46	91
CCOc1cc(N2CCOCC2)c(OCC)cc1NC(=O)c1[nH]c(C)c(C(C)=O)c1C	n	x	x	56.5	n	x	n	86.3
CCN(CC)CCN1c2ccccc2Sc2ccc3ccccc3c21	n	n	n	56	n	n	n	75
CCCc1nc2oc3c(NCc4ccccn4)ncnc3c2c2c1COC(C)(C)C2	n	n	n	n	n	u	x	x
COc1ccc(OC)c(C2C(C(=O)c3ccco3)=C(O)C(=O)N2CC2CCCO2)c1 (configuration not stated)	n	n	n	n	n	n	x	x
C/C(=N\Nc1nc2ccccc2[nH]1)c1ccc([N+](=O)[O-])cc1	n	n	n	55.3	n	n	n	x
CC(OC(=O)/C=C/c1ccc2ccccc2n1)C(=O)Nc1ccc(S(N)(=O)=O)cc1 (configuration not stated)	n	x	x	72.4	n	n	49.1	66.3
CC[C@]12c3[nH]c4cc(-c5ccco5)ccc4c3CCN1C(=O)[C@@H](CC(=O)NC(C)(C)C)C[C@@H]2C(=O)N1CCN(C(=O)c2ccco2)CC1	x	x	x	n	n	x	x	x
CSCC[C@H](N)C(=O)NC[C@H]1CC[C@H](C(=O)N[C@@H](Cc2ccccc2)C(=O)O)CC1	n	n	n	n	n	n	x	x
Nc1cc(C(=O)O)ccc1N1CCCCCC1	n	n	n	n	n	n	x	x
O=C(CCl)Nc1cc(S(=O)(=O)N2CCCCCC2)ccc1Cl	n	n	n	92	n	n	n	50
Cc1cccc(NC(=S)N=Nc2c(O)n(C)c3ccc(S(=O)(=O)N4CCOCC4)cc23)c1	n	n	n	54	n	83	54	64
COc1ccc(C(=O)Nc2cccc3c2CCCC3)cc1	n	n	n	51.1	n	n	n	73.8
Cc1ccc(-c2nn3c(C)nnc3s2)cc1NCc1c(F)cccc1Cl	n	n	n	81.4	n	n	66.5	56.5
O=C(O)C1CCN(C(=O)c2ccc3c(c2)OCO3)CC1	n	n	n	n	n	n	x	x
COc1ccccc1Cn1c(=S)[nH]c2cc(C(=O)N3CCN(c4ccccc4OC)CC3)ccc2c1=O	n	n	n	60.8	n	n	42.5	54.0
SMILES	Jurkat NFkB inh	IMP-1 inh	VIM-2 inh	Mdm2-MdmX inh	697 NFkB inh	aSyn UTR inh	Mdm2 MdmX conf	Full FLuc ctr
O=[N+]([O-])c1ccc(Nc2ccccc2)c2nonc12	n	n	n	n	n	n	x	x
N#CCN1C(=O)C2CCCN2c2ccc(S(=O)(=O)N3CCOCC3)cc21 (configuration not stated)	n	n	n	n	n	n	x	x
Cc1cccc(CS(=O)(=O)c2ncc(Cl)c(C(=O)NCc3ccc4c(c3)OCO4)n2)c1	n	n	n	60	n	n	64	n
COc1cc(/C=N/Nc2snc(SC)c2C#N)cc(OC)c1OC	n	n	n	69.5	n	n	72.9	43.3
COC(=O)c1ccc(Cl)c(NS(=O)(=O)c2ccc3c(c2)OCCO3)c1	n	n	n	53	n	n	47	55
CCCCOc1ccc(/C=C/C(=O)Nc2ccc([N+](=O)[O-])cc2C)cc1	n	n	n	n	n	n	x	x
CC1CC(C)(C)NC(=S)N1CCCC(=O)Nc1ccc(F)cc1 (configuration not stated)	n	n	n	n	n	n	x	x
COc1ccc(C(CNC(=O)c2ccc(NS(=O)(=O)c3ccc(F)c(C)c3)cc2)N2CCOCC2)cc1 (configuration not stated)	n	x	x	n	n	n	x	x
CC(C)C(=O)Nc1nnc(S(=O)(=O)N(C)c2ccc(Cl)cc2)s1	n	n	n	n	n	n	x	x
CC(OC(=O)C1CC1)C(=O)Nc1cccc(S(=O)(=O)N2CCOCC2)c1 (configuration not stated)	n	x	x	n	n	x	x	x
COc1cc(OC)c(-c2nc(-c3ccncc3)no2)cc1OC	n	n	n	n	n	n	x	x
Cc1ccc(S(=O)(=O)N2CCCN(C(=O)c3cc4ccccc4[nH]3)CC2)cc1	n	n	n	n	n	n	x	x
Cc1ccc(SCC(=O)OCC(=O)N(CCC#N)c2ccccc2)cc1C	n	x	x	n	n	n	x	x
CCc1ccc2[nH]c(C(=O)N(C)c3ccc(F)cc3F)cc2c1	n	n	n	n	n	n	x	x
Cc1cc(C)c2sc(N(CCCN(C)C)C(=O)c3ccc(S(=O)(=O)N(C)Cc4ccccc4)cc3)nc2c1	n	x	x	92.9	n	n	48.5	69.3
O=C(NNc1cccc(Cl)n1)c1ccc(Cl)cc1Cl	n	n	n	n	n	n	x	x
COc1cc2c(cc1OC)C(c1ccccc1C)CC(=O)N2 (configuration not stated)	n	n	n	n	n	n	x	x
COc1ccc(/C=C(\C#N)C(=O)NCc2ccccc2)cc1	n	n	n	n	n	n	x	x
CC(C)(C)c1cc(C(c2cccnc2)N2CCN(CCO)CC2)cc(C(C)(C)C)c1O (configuration not stated)	n	n	n	100	n	n	76	58
COc1ccc(S(=O)(=O)Nc2cc3c4c(c2)CCN4C(=O)CC3)cc1C	n	x	x	n	n	n	x	x
CCOC(=O)Cn1c(=NC(=O)c2nc3ccccc3s2)sc2cc(S(N)(=O)=O)ccc21	n	n	n	63	n	n	n	x
